In ChEMBL document CHEMBL5096186, “Design, Synthesis, and Biological Evaluation of Novel Pyrimido[4,5-b]indole Derivatives Against Gram-Negative Multidrug-Resistant Pathogens” (J Med Chem, 2021):
Converted amounts (≈) assume the structure as drawn.

Tests used:
[1] = system: Staphylococcus aureus; assay: Antibacterial activity against methicillin-resistant Staphylococcus aureus strains 15 1 to 4 assessed as reduction in bacterial growth incubated for 18 to 20 hrs by CLSI based microdilution method; assay type: functional; details: time 18-20 hrs
Procedure, shortened: (§1)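 Broth microdilution per CLSI. Compounds dissolved in DMSO (levofloxacin and meropenem in water) as 64 μg/mL stock, then serial twofold dilutions in broth giving 64 to 0.008 μg/mL. […] Clinical isolates tested as several strains per group; racemic GP-1 served as positive control; values given as MIC ranges.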

[2] = system: Staphylococcus aureus; assay: Antibacterial activity against methicillin-sensitive Staphylococcus aureus strains 15 1 to 4 assessed as reduction in bacterial growth incubated for 18 to 20 hrs by CLSI based microdilution method; assay type: functional; details: time 18-20 hrs; procedure, shortened: as §1
[3] = system: Staphylococcus epidermidis; assay: Antibacterial activity against methicillin-sensitive Staphylococcus epidermidis strains 15 1 to 4 assessed as reduction in bacterial growth incubated for 18 to 20 hrs by CLSI based microdilution method; assay type: functional; details: time 18-20 hrs; procedure, shortened: as §1
[4] = system: Escherichia coli; assay: Antibacterial activity against ESBL-producing Escherichia coli ATCC 35218 strains 15 1 to 3 assessed as reduction in bacterial growth incubated for 18 to 20 hrs by CLSI based microdilution method; assay type: functional; details: time 18-20 hrs
Procedure, shortened: (§2)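 CLSI broth microdilution. Compounds in DMSO (levofloxacin and meropenem in water), serial twofold dilutions in broth, 64 to 0.008 μg/mL. […] Results reported as MIC ranges across strains.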

[5] = system: Escherichia coli; assay: Antibacterial activity against Escherichia coli ATCC 35218 strains 15 1 to 3 assessed as reduction in bacterial growth incubated for 18 to 20 hrs by CLSI based microdilution method; assay type: functional; details: time 18-20 hrs; procedure, shortened: as §2
[6] = system: Pseudomonas aeruginosa; assay: Antibacterial activity against multidrug resistant Pseudomonas aeruginosa strains 15 1 to 3 assessed as reduction in bacterial growth incubated for 18 to 20 hrs by CLSI based microdilution method; assay type: functional; details: time 18-20 hrs; procedure, shortened: as §1
[7] = molecular target: hERG (KCNH2) potassium channel (Homo sapiens, UniProt Q12809); assay: Inhibition of hERG potassium channel assessed as maximum inhibition rate at 40 uM at -80 mV holding potential incubated for 120 seconds by whole cell-automated voltage clamp analysis assay relative to control; assay type: toxicity; details: time 120 sec
Procedure, shortened: (§3)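 Automated whole-cell patch clamp, holding potential −80 mV. Voltage protocol applied every 20 s. Baseline set with external solution containing 0.1% DMSO and stabilised 3 min. Compound applied until steady state, at least 3 min, then washout. Maximum tested concentration 40 μM, or 3 μM for cisapride as positive control.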

[8] = molecular target: Voltage-gated inwardly rectifying potassium channel KCNH2 (Homo sapiens, UniProt Q12809); assay: Inhibition of hERG potassium channel assessed as […] at -80 mV holding potential incubated for 120 seconds by whole cell-automated voltage clamp analysis assay; assay type: toxicity; procedure, shortened: as §3
[9] = system: Escherichia coli; assay: Antibacterial activity against ESBL-producing multidrug resistant Escherichia coli assessed as reduction in bacterial growth incubated for 18 to 20 hrs by CLSI based microdilution method; assay type: functional; details: time 18-20 hrs; procedure, shortened: as §1
[10] = system: Escherichia coli; assay: Antibacterial activity against multidrug resistant wild type Escherichia coli ATCC BAA-2340 assessed as reduction in bacterial growth incubated for 18 to 20 hrs by CLSI based microdilution method; assay type: functional; details: time 18-20 hrs; procedure, shortened: as §1
[11] = system: Escherichia coli; assay: Antibacterial activity against multidrug resistant wild type Escherichia coli NCTC 13353 assessed as reduction in bacterial growth incubated for 18 to 20 hrs by CLSI based microdilution method; assay type: functional; details: time 18-20 hrs; procedure, shortened: as §1
[12] = system: Klebsiella pneumoniae; assay: Antibacterial activity against KPC2-producing multidrug resistant Klebsiella pneumoniae assessed as reduction in bacterial growth incubated for 18 to 20 hrs by CLSI based microdilution method; assay type: functional; details: time 18-20 hrs; procedure, shortened: as §1
[13] = system: Klebsiella pneumoniae; assay: Antibacterial activity agains wild type Klebsiella pneumoniae ATCC BAA-1705 assessed as reduction in bacterial growth incubated for 18 to 20 hrs by CLSI based microdilution method; assay type: functional; details: time 18-20 hrs; procedure, shortened: as §2
[14] = system: Klebsiella pneumoniae; assay: Antibacterial activity agains wild type Klebsiella pneumoniae ATCC BAA-2470 assessed as reduction in bacterial growth incubated for 18 to 20 hrs by CLSI based microdilution method; assay type: functional; details: time 18-20 hrs; procedure, shortened: as §1
[15] = system: Acinetobacter baumannii; assay: Antibacterial activity agains OXA23-producing multidrug resistant Acinetobacter baumannii assessed as reduction in bacterial growth incubated for 18 to 20 hrs by CLSI based microdilution method; assay type: functional; details: time 18-20 hrs; procedure, shortened: as §1
[16] = system: Acinetobacter baumannii; assay: Antibacterial activity against wild type Acinetobacter baumannii NCTC 13304 assessed as reduction in bacterial growth incubated for 18 to 20 hrs by CLSI based microdilution method; assay type: functional; details: time 18-20 hrs; procedure, shortened: as §1
[17] = system: Pseudomonas aeruginosa; assay: Antibacterial activity against IMP4-producing multidrug resistant Pseudomonas aeruginosa assessed as reduction in bacterial growth incubated for 18 to 20 hrs by CLSI based microdilution method; assay type: functional; details: time 18-20 hrs; procedure, shortened: as §1
[18] = system: Pseudomonas aeruginosa; assay: Antibacterial activity against wild type Pseudomonas aeruginosa ATCC 27853 assessed as reduction in bacterial growth incubated for 18 to 20 hrs by CLSI based microdilution method; assay type: functional; details: time 18-20 hrs; procedure, shortened: as §2
[19] = Cytotoxicity against human L02 cells assessed as cell viability measured for 48 hrs by CCK-8 assay; assay type: toxicity, cell-based
Procedure, shortened: (§4)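 Cells seeded at 1 × 10⁴ per well and grown for 48 h. Then exposed to test articles at 1–200 μM for another 48 h (n = 6). Viability by CCK-8 added for 2 h, absorbance read at 450 nm. CC50 calculated and reported as the mean.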

[20] = Cytotoxicity against human HEK293 cells assessed as cell viability measured for 48 hrs by CCK-8 assay; assay type: toxicity, cell-based; procedure, shortened: as §4
[21] = Metabolic stability in rat liver microsome assessed as elimination half life at 0.1 uM in presence of NADPH incubated upto 60 mins by LC-MS/MS analysis; assay type: ADME; details: liver microsomes, read-out: beta t1/2
Procedure, shortened: (§5)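 Compound at 0.1 μM final, in 0.01% DMSO with 0.005% BSA. Incubated with rat or human liver microsomes at 0.33 mg/mL in 0.1 M Tris-HCl, pH 7.4, with 5 mM MgCl₂ and 1 mM NADPH, at 37 °C. Samples at 0, 7, 17, 30 and 60 min quenched with cold methanol and analysed by LC-MS/MS. Half-life, Cl_int and MF% derived as previously described.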

[22] = Metabolic stability in human liver microsome assessed as elimination half life at 0.1 uM in presence of NADPH incubated upto 60 mins by LC-MS/MS analysis; assay type: ADME; details: liver microsomes, read-out: beta t1/2; procedure, shortened: as §5
[23] = Metabolic stability in rat liver microsome assessed as intrinsic clearance at 0.1 uM in presence of NADPH incubated upto 60 mins by LC-MS/MS analysis; assay type: ADME; details: microsomes, 1 h; procedure, shortened: as §5
[24] = Metabolic stability in human liver microsome assessed as intrinsic clearance at 0.1 uM in presence of NADPH incubated upto 60 mins by LC-MS/MS analysis; assay type: ADME; details: microsomes, 1 h; procedure, shortened: as §5
[25] = Metabolic stability in rat liver microsome assessed as metabolic bioavailability at 0.1 uM in presence of NADPH incubated upto 60 mins by LC-MS/MS analysis; assay type: ADME; details: liver microsomes; procedure, shortened: as §5
[26] = Metabolic stability in human liver microsome assessed as metabolic bioavailability at 0.1 uM in presence of NADPH incubated upto 60 mins by LC-MS/MS analysis; assay type: ADME; details: liver microsomes; procedure, shortened: as §5
[27] = Drug metabolism in Spargue-Dawley rat liver microsomes assessed as formation of M5 metabolite incubated upto 60 mins by UHPLC-MS/MS analysis; assay type: ADME, Microsome; details: 1 h
Procedure, shortened: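 Male SD rat liver microsomes at 1 mg protein/mL with 2 mM NADP and 5 mM MgCl₂ in 100 mM potassium phosphate, pH 7.4. Compound preincubated 5 min at 37 °C. Samples at 0, 30 and 60 min quenched with cold acetonitrile containing 0.1% formic acid, then analysed by UHPLC-MS/MS. Relative peak areas from extracted ion chromatograms at 60 min.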

[28] = AUC (0 to infinity) in Sprague-Dawley rat at 4 mg/kg, iv measured upto 24 hrs by LC-MS/MS analysis; assay type: ADME, organism-based; parameters: time < 24 hrs, dose 4 mg/kg, route iv; details: in vivo
Procedure, shortened: (§6)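 Male Sprague-Dawley rats, n = 3 per group, single intravenous dose. For 4 mg/kg: 180–280 g rats, vehicle 5% DMSO + 5% EtOH + 40% PEG300 + 50% saline, blood from the retrobulbar vein at 0.05–24 h. For 5 and 20 mg/kg: 180–300 g rats, vehicle 5% DMSO + 5% solutol + 90% saline, sampled at 0.083–24 h. Plasma quantified by LC/MS/MS. Parameters from mean plasma concentration by noncompartmental analysis; values are mean ± standard deviation.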

[29] = Elimination half life in Sprague-Dawley rat at 4 mg/kg, iv measured upto 24 hrs by LC-MS/MS analysis; assay type: ADME, organism-based; details: in vivo, read-out: beta t1/2 (converted); procedure, shortened: as §6
[30] = MRT in Sprague-Dawley rat at 4 mg/kg, iv measured upto 24 hrs by LC-MS/MS analysis; assay type: ADME, organism-based; details: in vivo; procedure, shortened: as §6
[31] = Clearance in Sprague-Dawley rat at 4 mg/kg, iv measured upto 24 hrs by LC-MS/MS analysis; assay type: ADME, organism-based; details: in vivo; procedure, shortened: as §6
[32] = Volume of distribution at the steady state in Sprague-Dawley rat at 4 mg/kg, iv measured upto 24 hrs by LC-MS/MS analysis; assay type: ADME, organism-based; details: in vivo, read-out: Vdss; procedure, shortened: as §6

Voltage-gated inwardly rectifying potassium channel KCNH2, sequence (Q12809 whole entry): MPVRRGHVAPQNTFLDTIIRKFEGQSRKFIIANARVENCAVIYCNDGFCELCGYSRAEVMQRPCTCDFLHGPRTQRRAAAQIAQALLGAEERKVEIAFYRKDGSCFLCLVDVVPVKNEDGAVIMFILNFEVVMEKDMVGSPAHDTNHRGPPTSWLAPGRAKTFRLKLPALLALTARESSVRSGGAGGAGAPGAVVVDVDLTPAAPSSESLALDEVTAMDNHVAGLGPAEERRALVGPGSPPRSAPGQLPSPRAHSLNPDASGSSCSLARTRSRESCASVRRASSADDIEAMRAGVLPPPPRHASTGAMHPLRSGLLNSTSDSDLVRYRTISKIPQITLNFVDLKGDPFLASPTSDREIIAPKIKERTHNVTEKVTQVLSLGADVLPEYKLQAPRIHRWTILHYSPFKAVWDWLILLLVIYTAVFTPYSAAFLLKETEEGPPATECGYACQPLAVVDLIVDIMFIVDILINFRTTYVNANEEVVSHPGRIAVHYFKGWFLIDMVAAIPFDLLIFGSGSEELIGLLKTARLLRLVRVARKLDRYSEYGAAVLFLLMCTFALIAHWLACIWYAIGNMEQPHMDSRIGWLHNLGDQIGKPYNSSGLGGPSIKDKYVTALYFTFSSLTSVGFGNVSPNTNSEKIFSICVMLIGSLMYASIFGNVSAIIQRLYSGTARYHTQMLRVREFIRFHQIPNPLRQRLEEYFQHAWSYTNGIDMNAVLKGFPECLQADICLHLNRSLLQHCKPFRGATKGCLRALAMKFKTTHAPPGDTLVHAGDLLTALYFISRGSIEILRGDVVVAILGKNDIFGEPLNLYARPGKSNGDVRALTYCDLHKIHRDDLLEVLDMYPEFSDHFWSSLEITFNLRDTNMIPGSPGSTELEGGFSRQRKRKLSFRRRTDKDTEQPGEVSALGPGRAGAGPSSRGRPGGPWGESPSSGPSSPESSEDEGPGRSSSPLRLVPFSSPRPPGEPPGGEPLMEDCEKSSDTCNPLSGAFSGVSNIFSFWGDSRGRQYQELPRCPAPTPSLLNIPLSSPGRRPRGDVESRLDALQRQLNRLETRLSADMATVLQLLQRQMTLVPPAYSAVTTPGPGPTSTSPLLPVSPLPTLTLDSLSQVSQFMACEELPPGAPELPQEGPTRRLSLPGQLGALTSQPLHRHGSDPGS
hERG (KCNH2) potassium channel, sequence (Q12809 whole entry): as above

| SMILES | MIC [2] | MIC [3] | MIC [4] | MIC [5] | MIC [6] | inhibition at 2 min, 40 µM [7] | IC50 [8] | MIC [9] | MIC [10] | MIC [11] | MIC [12] | MIC [13] | MIC [14] | MIC [15] | MIC [16] | MIC [17] | MIC [18] | CC50 at 48 h [19] | CC50 at 48 h [20] | also measured |
| --- | --- | --- | --- | --- | --- | --- | --- | --- | --- | --- | --- | --- | --- | --- | --- | --- | --- | --- | --- | --- |
| CNc1cc(F)cc2c1[nH]c1nc(Oc3cnc(C)nc3)nc(N3CC4CCNC4C3)c12 (racemic) | < 0.008 µg/mL | < 0.008 µg/mL | 0.25 µg/mL (≈ 0.575 µM) | 0.06 µg/mL (≈ 0.138 µM) | 0.5 µg/mL (≈ 1.15 µM) | 70.5% | 12.3 µM | 0.5 µg/mL (≈ 1.15 µM) | 0.5 µg/mL (≈ 1.15 µM) | 0.25 µg/mL (≈ 0.575 µM) | 2 µg/mL (≈ 4.6 µM) | 4 µg/mL (≈ 9.21 µM) | 1 µg/mL (≈ 2.3 µM) | 0.5 µg/mL (≈ 1.15 µM) | 0.25 µg/mL (≈ 0.575 µM) | 16 µg/mL (≈ 36.8 µM) | 4 µg/mL (≈ 9.21 µM) | 24 µM | 21.8 µM | MIC [1]: 0.015 µg/mL (≈ 0.0345 µM) |
| CCC(CN)=C1CN(c2nc(Oc3cnc(C)nc3)nc3[nH]c4c(NC)cc(F)cc4c23)C1 | < 0.008 µg/mL | < 0.008 µg/mL | < 0.008 µg/mL | < 0.008 µg/mL | 0.5 µg/mL (≈ 1.11 µM) | 41.1% | > 40 µM | 0.25 µg/mL (≈ 0.557 µM) | 0.25 µg/mL (≈ 0.557 µM) | 0.125 µg/mL (≈ 0.279 µM) | 1 µg/mL (≈ 2.23 µM) | 2 µg/mL (≈ 4.46 µM) | 1 µg/mL (≈ 2.23 µM) | 0.125 µg/mL (≈ 0.279 µM) | 0.125 µg/mL (≈ 0.279 µM) | 2 µg/mL (≈ 4.46 µM) | 1 µg/mL (≈ 2.23 µM) | 9.74 µM | 17 µM | half-life at 0.1 µM [21]: 0.472 h; half-life at 0.1 µM [22]: 2.45 h; CLH [23]: 74.3 mL/min/g; CLH [24]: 14.3 mL/min/g; Fh at 1 h, 0.1 µM [25]: 37.4%; Fh at 1 h, 0.1 µM [26]: 57.8%; Activity [27]: 72.85%; AUC(0-inf) [28]: 776 ng·h/mL; half-life [29]: 3.7 h; MRT [30]: 2.8 h; clearance [31]: 86.7 mL/min/kg; Vd [32]: 14.7 L/kg |
